Source: publication PMC7951180 (Nature cell biology, 2020)
One block for each molecule: values may come before it.

Assays:
Dmd C3333Y mice [1] = assay: Echocardiography; assay type: in vivo, mouse; details: 4 to 24 weeks of age, AGR mimics 10 mg/kg subQ every three days, Nifenazone 10 mg/kg i.p. daily, n=5
Procedure, shortened: (§1)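 Male and female Dmd WT and Dmd C3333Y mice were dosed from 4 weeks to 16 or 24 weeks of age. […] Groups were randomised by age and sex. Left ventricular values or cardiac fibrotic area percentage are reported as mean±SD, n=5/group, one-way ANOVA.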

TRIM63 = TRIM63 (Homo sapiens, UniProt Q969Q1); assay: Screen of small molecule inhibitors targeting TRIM63; assay type: biochemical; details: library of 2027 bioactive compounds; Ub-DMD (Lys3584) antibody, OD450
Chain of TRIM63 (Q969Q1 whole entry): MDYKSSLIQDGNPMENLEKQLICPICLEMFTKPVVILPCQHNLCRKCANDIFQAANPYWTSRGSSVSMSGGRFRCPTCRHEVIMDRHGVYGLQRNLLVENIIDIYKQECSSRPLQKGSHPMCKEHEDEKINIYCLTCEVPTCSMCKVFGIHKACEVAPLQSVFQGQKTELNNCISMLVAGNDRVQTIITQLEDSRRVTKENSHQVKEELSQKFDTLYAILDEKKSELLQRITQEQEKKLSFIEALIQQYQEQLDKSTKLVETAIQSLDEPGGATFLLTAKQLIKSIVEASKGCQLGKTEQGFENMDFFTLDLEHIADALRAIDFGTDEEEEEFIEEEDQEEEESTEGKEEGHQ
Procedure, shortened: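 The library screen measured DMD poly-ubiquitination by sandwich ELISA, with His6-TUBE capture and Ub-DMD (Lys3584) antibody detection read at OD450. Background-subtracted mean absorbance per compound was normalised to DMSO-treated samples and expressed as log2 fold change.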

hiPS-SkMCs [2] = assay: Immunoprecipitation and immunoblotting in hiPS-SkMCs; assay type: cell-based, human; details: IB; for Ub-DMD in K3584R mutant knockin BMD iPS-SkMCs: GM04981 K3584R
Dmd C3333Y mice [3] = assay: Fibrotic area in the heart of treated Dmd C3333Y mice; assay type: in vivo, mouse; details: 4 to 24 weeks of age, AGR mimics 10 mg/kg subQ every three days, Nifenazone 10 mg/kg i.p. daily, n=5
Procedure, shortened: as §1

Body weight measurement = assay type: in vivo, mouse; details: Dmd C3333Y mice from 4 weeks of age; AGR mimics 10 mg/kg subQ every three days; Nifenazone 10 mg/kg i.p. daily
Procedure, shortened: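 Weighed weekly in male Dmd WT (scramble- or vehicle-treated) and Dmd C3333Y mice during dosing from 4 weeks of age, to 16 weeks for the i.p. drug arm. AGR-Scr and AGR-H19 mut served as control mimics. Mean±SD, n=5 mice/group, two-way ANOVA.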

hiPS-SkMCs [4] = assay: IF staining / IB of DMD and Ub-DMD; assay type: cell-based, human; details: iPS-SkMCs and iPS-CMs derived from BMD patients; Nifenazone 10 μM, 72 hours
Procedure, shortened: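 Skeletal muscle cells came from iPSCs reprogrammed from fibroblasts of a healthy donor (GM09503) and four BMD donors (GM04981, GM02298, GM05089, GM04569). iPSCs were kept feeder-free on Matrigel in mTeSR1. For IF, myoblasts on collagen I-coated coverslips grew to confluence, then spent 4 days in myotube medium before 4% paraformaldehyde fixation. IF intensity combined average staining and percentage of positive cells; n=5 independent experiments, two-way ANOVA. Immunoblots were repeated twice.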

Dmd C3333Y mice [5] = assay: Forelimb grip strength test of treated Dmd C3333Y mice; assay type: in vivo, mouse; details: AGR mimics 10 mg/kg subQ every three days, Nifenazone 10 mg/kg i.p. daily
Blood biochemistry = assay type: in vivo, mouse; details: Dmd C3333Y mice from 4 weeks of age; AGR mimics 10 mg/kg subQ every three days; Nifenazone 10 mg/kg i.p. daily
mdx mice = assay: IF staining of DMD and Ub-DMD in QUA of mdx mice with PPMO23 exon skipping; assay type: in vivo, mouse; details: PPMO23 15 mg/kg i.v. biweekly alone, or with AGR-H19 10 mg/kg s.q. every three days or Nifenazone 10 mg/kg i.p. daily; 4 to 24 weeks of age; n=5
Procedure, shortened: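 Controls were male C57BL/10J mice on scramble RNA plus vehicle, and mdx mice on scramble. Quadriceps were immunostained for DMD and Ub-DMD, and intensity was scored as average intensity × percentage positive cells. Mean±SD, n=5/condition, one-way ANOVA.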

Dmd C3333Y mice [6] = assay: IF staining of DMD and Ub-DMD; assay type: in vivo, mouse; details: Dmd C3333Y mice QUA, AGR mimics 10 mg/kg subQ every three days, Nifenazone 10 mg/kg i.p. daily, n=5
Procedure, shortened: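 Quadriceps sections from Dmd WT and Dmd C3333Y mice on control or test mimics, vehicle, or daily i.p. drug were immunostained for DMD and Ub-DMD (Lys3584). Intensity was quantified from average staining intensity and percentage of positively stained cells. Mean±SD, n=5 animals/group, one-way ANOVA.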

Pharmacokinetics = assay type: in vivo, mouse; details: biotin-labeled, 10 mg/kg single dose, wild type C57BL/6 mice, 3–72 hours; dot-blot, n=5 animals per time point
Procedure, shortened: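 A single 10 mg/kg dose of biotinylated H19 mimic (i.p. or subQ) or AGR-H19 (subQ) was given to wild type C57BL/6 mice. Muscle, heart, liver, kidney and lung were taken at 3, 12, 24, 48 or 72 h. Small RNA was dot-blotted against a 2-fold standard series of 1 μg–1 pg and detected with streptavidin-HRP. Levels are given as ng/g tissue, with PK parameters from nonlinear regression. n=5/time point.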

indicated genes = assay: RT-qPCR of indicated genes and microRNAs; details: Dmd C3333Y QUA; 10 mg/kg subQ every three days
[7] = Serum IGF1 and IGF2 concentration; assay type: in vivo, mouse; details: Dmd C3333Y mice; 10 mg/kg subQ every three days
Procedure, shortened: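 Serum IGF1 and IGF2 were measured in Dmd WT and Dmd C3333Y mice under the treatment arms. AGR mimics were dosed from 4 weeks of age to 16 or 24 weeks. Mean±SD, n=5 mice/group, one-way ANOVA.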

Inhibition of the enzymatic activities of TRIM63 in vitro (screen) (TRIM63): effective inhibition
Liver or kidney function (Blood biochemistry): minimally affected
Molecule: Cc1c(NC(=O)c2cccnc2)c(=O)n(-c2ccccc2)n1C [Nifenazone]
Heart function (left ventricular ejection fraction and fraction shortening) (Dmd C3333Y mice [1]): improved
Ub-DMD in K3584R mutant knockin BMD iPS-SkMCs (hiPS-SkMCs [2]): minimally affected
Ub-DMD in hiPS-SkMCs upon NIF treatment (hiPS-SkMCs [2]; vehicle or NIF): inhibited
Fibrotic area in the heart (Dmd C3333Y mice [3]): reduced
Body weight (Body weight measurement): minimally affected
Dystrophin protein stability (hiPS-SkMCs [4]): stabilized dystrophin
Status of Ub-DMD (Lys3584) (hiPS-SkMCs [4]): attenuated
Muscle strength (Dmd C3333Y mice [5]): significantly improved
Dystrophin protein in skeletal muscle of mdx mice (mdx mice): significantly increased
Ub-DMD (poly-Ub) in skeletal muscle of mdx mice (mdx mice): reduced
Dystrophin level in skeletal muscle (Dmd C3333Y mice [6]): restored
Ub-DMD level in skeletal muscle (Dmd C3333Y mice [6]): decreased

Molecule: N-terminal-ELTNEIPAELTNEIPA-Linker-5'-[2’-F-C][2’-F-U][2’-F-C][2’-F-U][2’-F-U][2’-F-U][2’-F-G][2’-F-U][2’-F-U][2’-F-U][2’-F-C][2’-F-U][2’-F-G][2’-F-A][2’-F-G][2’-F-C][2’-F-U][2’-F-U][2’-F-U][2’-F-C][2’-F-C][2’-F-U][2’-F-G][2’-F-U][2’-F-C][2’-F-U][2’-F-U][2’-F-U][2’-F-C][2’-F-C]-3' [AGR-H19]
Heart function (left ventricular ejection fraction and fraction shortening) (Dmd C3333Y mice [1]): increased
Amount in skeletal and cardiac muscles after dosing (Pharmacokinetics): substantial amount
Ub-DMD in K3584R mutant knockin BMD iPS-SkMCs (hiPS-SkMCs [2]): minimally affected
Fibrotic area in the heart (Dmd C3333Y mice [3]): reduced
Body weight (Body weight measurement): minimal effects
Expression status of microRNAs tested (indicated genes): minimal effects
Serum IGF1/IGF2 [7]: minimal effects
Muscle strength (Dmd C3333Y mice [5]): improved
Liver or kidney function (Blood biochemistry): minimal effects
Dystrophin protein in skeletal muscle of mdx mice (mdx mice): significantly increased
Ub-DMD (poly-Ub) in skeletal muscle of mdx mice (mdx mice): reduced
Dystrophin level in skeletal muscle (Dmd C3333Y mice [6]): elevated
Ub-DMD level in skeletal muscle (Dmd C3333Y mice [6]): reduced

Molecule: RXRRBRRXRRBRXB [PPMO23]
Dystrophin protein in skeletal muscle of mdx mice (mdx mice): partially restored
Ub-DMD (poly-Ub) in skeletal muscle of mdx mice (mdx mice): robust
